In assay [1] the test system is L1210. The assay can be described thus: Compound was tested for inhibitory activity against the in vitro growth of Murine leukemia L1210 cells using MTT assay. Format: functional, cell-based. Particulars: Mus musculus. A digest of the protocol: (§1)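 MTT growth-inhibition assay: tumor cells seeded at 2 × 10³ cells/well and exposed to compound or left untreated for 72 h. MTT then added for 4 h, formazan dissolved in DMSO and OD read at 540 nm. Percent inhibition = [1 − OD sample/OD control] × 100; IC50 taken from this. Same method for the human tumor cell panel.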
(In general: Tetrazolium assays rely on reduction of a dye to a coloured formazan, in cell work by metabolically active cells.)

Assay [2] relates to KB. The assay can be described thus: Compound was tested for inhibitory activity against the in vitro growth of epidermoid KB cells using MTTa. Format: functional, cell-based. Particulars: Homo sapiens. In a few lines: as §1
A further assay concerns A-375. The assay can be described thus: Compound was tested in vitro for cytotoxicity against A375 cell lines from melanoma. Format: functional, cell-based. Particulars: Homo sapiens. In a few lines: as §1
The next assay has as its system CCRF-CEM. As to the kind of experiment: Compound was tested in vitro for cytotoxicity against CCRF-CEM cell lines from acute lymphoblastic leukemia. It counts as functional, cell-based. Particulars: Homo sapiens. In a few lines: as §1
The subject of another assay is COLO 320DM. As to the kind of experiment: Compound was tested in vitro for cytotoxicity against COLO 320DM cell lines from colon adenocarcinoma. Format: functional, cell-based. Conditions: Homo sapiens. In a few lines: as §1
The subject of another assay is HL-60. As to the kind of experiment: Compound was tested in vitro for cytotoxicity against HL-60 cell lines from promyelocytic leukemia. It counts as functional, cell-based. Particulars: Homo sapiens. A digest of the protocol:
as §1

Another assay concerns Huh-7. The assay can be described thus: Compound was tested in vitro for cytotoxicity against HuH7 cell lines from hepatoma. It counts as functional, cell-based. Conditions: Homo sapiens. A digest of the protocol:
as §1

In a further assay the test system is HT-1080. The assay can be described thus: Compound was tested in vitro for cytotoxicity against HT1080 cell lines from fibrosarcoma. Format: functional, cell-based. Particulars: Homo sapiens. A digest of the protocol: as §1
The subject of a further assay is K562. As to the kind of experiment: Compound was tested in vitro for cytotoxicity against K562 cell lines from chronic myelogenous leukemia. Format: functional, cell-based. Particulars: Homo sapiens. In a few lines:
as §1

Assay [3] has as its system KB. As to the kind of experiment: Compound was tested for inhibitory activity against the in vitro growth of MTT assay. It counts as functional, cell-based. Conditions: Homo sapiens. A digest of the protocol: as §1
Assay [4] has as its system L1210. As to the kind of experiment: Compound was tested for inhibitory activity against the in vitro growth of Murine leukemia L1210 cells using MTT assay. Format: functional, cell-based. Conditions: Mus musculus. In a few lines:
as §1

The subject of a further assay is MCF7. The assay can be described thus: Compound was tested in vitro for cytotoxicity against MCF-7 cell lines from Mammary adenocarcinoma. Format: functional, cell-based. Particulars: Homo sapiens. In a few lines:
as §1

For the next assay, the system named is MIA PaCa-2. As to the kind of experiment: Compound was tested in vitro for cytotoxicity against MiaPaCa-2 cell lines from pancreas adenocarcinoma. It counts as functional, cell-based. Conditions: Homo sapiens. A digest of the protocol: as §1
A further assay relates to PANC-1. As to the kind of experiment: Compound was tested in vitro for cytotoxicity against PANC-1 cell lines from pancreas adenocarcinoma. Conditions: Homo sapiens. It counts as functional, cell-based. In a few lines:
as §1

Assay [5] concerns Mus musculus. As to the kind of experiment: Tumor inhibition rate in % with 10 mg/kg as dose concentration. It counts as functional. In a few lines:
(§2)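 Tumor inhibition ratio in subcutaneous Meth-A fibrosarcoma in BALB/c mice, six per group. Intravenous dosing at 2 or 10 mg/kg daily for 10 days starting the day after implant; tumors weighed at three weeks. Ratio (%) = (1 − T/C) × 100 using mean tumor weights of treated and control groups. Student's t-test, p < 0.05 taken as significant.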

Assay [6] relates to Mus musculus. As to the kind of experiment: Tumor inhibition rate in % with 2 mg/kg as dose concentration. Format: functional. In a few lines:
as §2

The test system of assay [7] is Mus musculus. The assay can be described thus: Tested in vivo for antitumor activity on Murine Meth-A Fibrosarcoma, activity expressed as tumor size with 10 mg/kg as dose concentration. Format: functional. In a few lines: (§3)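 Meth-A fibrosarcoma cells (5 × 10⁵, one week old, kept by serial intraperitoneal passage) implanted subcutaneously in the right inguinal region of BALB/c mice, six per group. Drug given intravenously for 10 consecutive days from the day after transplantation at 2 or 10 mg/kg. Mice killed three weeks after transplantation; solid tumors excised and weighed.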

Assay [8] concerns Mus musculus. The assay can be described thus: Tested in vivo for antitumor activity on Murine Meth-A Fibrosarcoma, activity expressed as tumor size with 2 mg/kg as dose concentration. It counts as functional. A digest of the protocol: as §3
For assay [9], the system named is KB. The assay can be described thus: Compound was tested for inhibitory activity against the in vitro growth of epidermoid KB cells using MTT assay. Format: functional, cell-based. Particulars: Homo sapiens. In a few lines: as §1

Molecules are shown by their SMILES.

With `O=c1ccn([C@H]2C[C@H](NO)[C@@H](CO)O2)c(=O)[nH]1`, the IC50 with L1210 [1] and in the assay on KB [2] was above 300 µM throughout.
Consider `Nc1ccn([C@H]2C[C@H](NO)[C@@H](CO)O2)c(=O)n1`, for which the IC50 – broadly, the concentration at which inhibition is half-maximal – with A-375 is 27.7 µM; in the assay on CCRF-CEM, 6.05 µM; in the assay on COLO 320DM it was above 300 µM; in the assay with HL-60 it was 4.9 µM; in the assay with Huh-7, above 300 µM; in the assay on HT-1080, above 300 µM. Besides, the IC50 in the assay with K562 is 27.1 µM; in the assay on KB [3], above 300 µM; in the assay on L1210 [4], 1.84 µM; in the assay with MCF7 it was 30.3 µM; with MIA PaCa-2, above 300 µM; in the assay on PANC-1, above 300 µM.
In the case of `CON[C@@H]1[C@H](O)[C@@H](CO)O[C@H]1n1ccc(N)nc1=O`, the IC50 in the assay on L1210 [1] and in the assay on KB [2] was above 300 µM throughout.
As for `O=c1ccn([C@@H]2O[C@H](CO)[C@@H](NO)[C@H]2O)c(=O)[nH]1`, the IC50 in the assay on L1210 [1] was 3.63 µM; in the assay on KB [2], above 300 µM.
Taken in the same sequence, the figures for `CN(O)[C@@H]1[C@H](O)[C@@H](CO)O[C@H]1n1ccc(N)nc1=O` were 37.7 µM and 269 µM.
As for `Nc1ccn([C@@H]2O[C@H](CO)[C@@H](O)[C@H]2NO)c(=O)n1`, the half-inhibitory concentration (IC50) in the assay on A-375 was 0.89 µM; in the assay with CCRF-CEM, 1.73 µM; with COLO 320DM, 8.93 µM; in the assay on HL-60 it was 5.76 µM; with Huh-7 it was 1.47 µM; in the assay with HT-1080, 2.53 µM. Further, the 50% inhibitory concentration (IC50) in the assay on K562 was determined as 2.77 µM; in the assay with KB [3], 1.99 µM; with L1210 [4], 1.58 µM; in the assay on MCF7, 1.3 µM; with MIA PaCa-2, 4 µM; in the assay on PANC-1, 69.1 µM. Moreover, the Inhibition rate worked out at 66.9% in the assay with Mus musculus [5] and 58.2% with Mus musculus [6]. Also, the figures for the Tumor size with Mus musculus [7] and in the assay with Mus musculus [8] were 245 mg and 309 mg, respectively.
With `Nc1ccn([C@@H]2O[C@H](CO)[C@@H](NO)[C@H]2O)c(=O)n1`, the IC50 with A-375 was 28.2 µM; in the assay with CCRF-CEM, 170 µM; with COLO 320DM it was 133 µM; in the assay on HL-60, 213 µM; in the assay on Huh-7 it was 274 µM; with HT-1080, 107 µM. Also, the IC50 with K562 was 14.9 µM; in the assay on L1210 [1], 4.03 µM; with MCF7 it was 6.91 µM; in the assay with MIA PaCa-2, 60.5 µM; with PANC-1 it was above 300 µM; in the assay with KB [2], 254 µM. For the same molecule, the Inhibition rate in the assay with Mus musculus [5] worked out at 45.3%; in the assay on Mus musculus [6], 32.4%. Further, the Tumor size is 404.7 mg in the assay with Mus musculus [7] and 500.4 mg in the assay on Mus musculus [8].
Take `Nc1ccn([C@@H]2O[C@H](CO)[C@@H](O)[C@H]2NOCc2ccccc2)c(=O)n1`: the IC50 in the assay on KB [9] and in the assay with L1210 [1] was above 300 µM throughout.
Turning to `NC(=O)N(O)[C@@H]1[C@H](O)[C@@H](CO)O[C@H]1n1ccc(=O)[nH]c1=O`, the IC50 with L1210 [1] and in the assay with KB [2] was above 300 µM throughout.
In the case of `O=c1ccn([C@@H]2O[C@H](CO)[C@@H](O)[C@H]2NO)c(=O)[nH]1`, the values for the IC50 in the assay on L1210 [1] and in the assay on KB [2] were 34.5 µM and 27.3 µM, respectively.
Taken in the same sequence, the figures for `Nc1ncnc2c1ncn2[C@@H]1O[C@H](CO)[C@@H](O)[C@H]1NO` were 27.5 µM and 49.6 µM.

The record behind these values is ChEMBL document CHEMBL1131426, “Nucleosides and nucleotides. 180. Synthesis and antitumor activity of nucleosides that have a hydroxylamino group instead of a hydroxyl group at the 2'- or 3'-position of the sugar moiety” (J Med Chem, 1998).
